From ChEMBL document CHEMBL4017501, “Paralog Specificity Determines Subcellular Distribution, Action Mechanism, and Anticancer Activity of TRAP1 Inhibitors” (J Med Chem, 2017) come the findings set out here.

In series [1] the test system is HeLa. In words: Induction of apoptosis in human HeLa cells assessed as early apoptotic cells at 20 uM after 24 hrs by Annexin V-FITC/propidium iodide staining based flow cytometry (reference value: 3.9%). It is filed as functional. (In flow cytometry, cells or beads pass a laser one at a time.)
Series [2] deals with Hepatocyte. In words: Cytotoxicity against mouse primary hepatocytes assessed as reduction in cell viability at 5 to 20 uM after 24 hrs by MTT assay. The series is classed as cell-based. The method in brief: (§1)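 Corneal cells kept in corneal medium; hepatocytes isolated from 8-week-old BALB/c mice and kept in M199/EBSS with 10% FBS. Cells given a range of drug concentrations for 24 h. MTT absorbance read at 595 nm and normalized to DMSO; two independent experiments in duplicate, mean ± SEM.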
In general terms: Tetrazolium dyes change colour on reduction, which living cells bring about.

Series [3] deals with HeLa. In words: Induction of apoptosis in human HeLa cells assessed as live cells at 20 uM after 24 hrs by Annexin V-FITC/propidium iodide staining based flow cytometry (reference value: 90.1%). It is filed as functional.
Series [4] has as its system PC-3. Put plainly: Induction of apoptosis in human PC3 cells assessed as live cells at 20 uM after 24 hrs by Annexin V-FITC/propidium iodide staining based flow cytometry (reference value: 97.4%). It is filed as functional.
Series [5] concerns HeLa. Put plainly: Induction of apoptosis in human HeLa cells assessed as necrotic cells at 20 uM after 24 hrs by Annexin V-FITC/propidium iodide staining based flow cytometry (reference value: 0.7%). The series is classed as functional.
In series [6] the test system is PC-3. Put plainly: Induction of apoptosis in human PC3 cells assessed as early apoptotic cells at 20 uM after 24 hrs by Annexin V-FITC/propidium iodide staining based flow cytometry (reference value: 0.7%). It is filed as functional.
The nature of series [7]: Cytotoxicity against human corneal cells assessed as reduction in cell viability at 5 to 20 uM after 24 hrs by MTT assay. The series is classed as cell-based. Put shortly: as §1
Series [8] has as its system HeLa. In words: Induction of apoptosis in human HeLa cells assessed as late apoptotic cells at 20 uM after 24 hrs by Annexin V-FITC/propidium iodide staining based flow cytometry (reference value: 5.3%). It is filed as functional.
For series [9], the system named is PC-3. In words: Induction of apoptosis in human PC3 cells assessed as late apoptotic cells at 20 uM after 24 hrs by Annexin V-FITC/propidium iodide staining based flow cytometry (reference value: 1.5%). The series is classed as functional.
Series [10] concerns PC-3. Put plainly: Induction of apoptosis in human PC3 cells assessed as necrotic cells at 20 uM after 24 hrs by Annexin V-FITC/propidium iodide staining based flow cytometry (reference value: 0.2%). It is filed as functional.
Series [11] has as its target T1, Heat shock protein 75 kDa, mitochondrial (Homo sapiens, UniProt Q12931).
T1 sequence (Q12931 whole entry): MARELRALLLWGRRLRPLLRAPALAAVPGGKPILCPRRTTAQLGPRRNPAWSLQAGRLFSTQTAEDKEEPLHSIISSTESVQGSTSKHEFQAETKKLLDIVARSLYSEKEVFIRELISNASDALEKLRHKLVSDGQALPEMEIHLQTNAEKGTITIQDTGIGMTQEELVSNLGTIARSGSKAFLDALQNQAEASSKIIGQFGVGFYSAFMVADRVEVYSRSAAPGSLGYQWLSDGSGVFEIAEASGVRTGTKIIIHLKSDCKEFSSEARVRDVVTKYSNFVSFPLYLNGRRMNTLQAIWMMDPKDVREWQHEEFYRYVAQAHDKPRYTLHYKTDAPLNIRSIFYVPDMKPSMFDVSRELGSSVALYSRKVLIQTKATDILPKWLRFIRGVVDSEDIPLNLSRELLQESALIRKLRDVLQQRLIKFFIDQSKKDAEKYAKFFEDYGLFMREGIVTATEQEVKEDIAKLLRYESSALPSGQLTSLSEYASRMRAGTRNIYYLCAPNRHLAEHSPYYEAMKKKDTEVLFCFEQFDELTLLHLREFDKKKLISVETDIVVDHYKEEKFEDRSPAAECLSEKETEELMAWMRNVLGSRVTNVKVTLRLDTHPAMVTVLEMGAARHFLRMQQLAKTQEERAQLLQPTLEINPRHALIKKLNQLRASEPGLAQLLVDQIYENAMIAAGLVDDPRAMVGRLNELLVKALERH
In words: Inhibition of FITC3-labeled PU-H71 binding to recombinant human N-terminal His6-tagged TRAP1 (60 to 561 residues) expressed in Escherichia coli BL21(DE3) after 24 hrs by fluorescence polarization assay. Put shortly:
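Recombinant TRAP1 (100 nM) incubated with 10 nM 1-FITC3 probe and varying inhibitor concentrations for 24 h at 4 °C. Buffer: PBS-type salts with 1 mM DTT, 2 mM MgCl2, 0.1 mg/mL BSA, 0.05% NP40, pH 7.3. Polarization (mP) scaled to maximum and minimum values; mean ± SEM of two independent experiments.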
A general note: Polarisation of emitted light reports the rotation of a fluorescent probe.

Series [12] concerns the target Heat shock protein HSP 90-alpha (Homo sapiens, UniProt P07900). Put plainly: Inhibition of FITC3-labeled PU-H71 binding to recombinant HSP90alpha (unknown origin) after 24 hrs by fluorescence polarization assay.
Series [13] addresses T2, Heat shock protein HSP90 (Homo sapiens, UniProt P07900+P08238). Put plainly: Inhibition of HSP90 in human PC3 cells assessed as induction of HSP70 protein expression at 10 uM after 6 hrs by Western blot method. The series is classed as cell-based.
Series [14] has as its target T2, Heat shock protein HSP90. Put plainly: Inhibition of HSP90 in human HeLa cells assessed as induction of HSP70 protein expression at 10 uM after 6 hrs by Western blot method. The series is classed as cell-based.

Turning to `CCNC(=O)c1noc(-c2cc(C(C)C)c(O)cc2O)c1-c1ccc(CN2CCOCC2)cc1` [LUMINESPIB], the Activity in [1] is reported as 7.5%; in series [2] it was “Toxic”; in series [3], 83%; in series [4], 93.5%; in series [5], 0.9%; in series [6] it was 0.7%. Also, the Activity entry is “Toxic” in [7], 8.6% in series [8], 5% in [9] and 0.9% in [10].

By IC50 is commonly meant the concentration that gives 50% inhibition. Regarding `Nc1nc(Cl)c2cnn(Cc3ccc4c(c3)OCO4)c2n1`, the IC50 in [11] was 6.34 µM; in series [12], 8.93 µM.

As for `Nc1nc(Cl)c2cnc(Cc3ccc4c(c3)OCO4)n2n1`, the IC50 in [11] and in series [12] was over 10 µM each time.

Regarding `CO[C@H]1/C=C\C=C(/C)C(=O)NC2=CC(=O)C(NCCN(C)C)=C(C[C@@H](C)C[C@H](OC)[C@H](O)[C@@H](C)/C=C(\C)[C@@H]1OC(N)=O)C2=O` [ALVESPIMYCIN], the Activity result in [2] and in [7] was “Toxic” in each case. Further, the “inhibition (INH)” value in series [13] and in series [14] was “Active” in each case.
